System: MS2 coat protein
Experiment: apparent Kd, MS2 coat protein; higher = weaker binding; RNA-MaP array; FMN 200 µM where present
Summary of the method: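 Each design was made on Illumina sequencing-chip clusters by stalled E. coli RNA polymerase and titrated with SNAP-549-labelled MS2 coat protein from 0.7 or 1.5 nM, doubling to 3 µM, in the absence and then the presence of constant ligand. The buffer was 100 mM Tris-HCl pH 7.5, 80 mM KCl, 4 mM MgCl2, BSA, DTT, yeast tRNA and Tween-20. The apparent Kd is the median of filtered per-cluster fits of binding curves, with green signal normalised to red-channel RNA signal and control-cluster median Fmax.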

[1] = designed as: OFF switch for flavin mononucleotide, no ligand
[2] = ligand present: flavin mononucleotide, designed as: OFF switch for flavin mononucleotide
[3] = designed as: ON switch for flavin mononucleotide, no ligand
[4] = ligand present: flavin mononucleotide, designed as: ON switch for flavin mononucleotide

Sequence	apparent Kd [1]	apparent Kd [2]	apparent Kd [3]	apparent Kd [4]
CAUAAACAUGAGGAUCACCCAUGUGAGGAUAUGAUAUUACUAGGACGGCUGUAAUCAAUCAGAAGGCACAUCUU	18.5 nM	37.5 nM		
AUGCUUUUUGUAGGAUAUACAUACGGUACGUAUGUAGAAGGACAUGAGGAUCACCCAUGUAAAUUAUUAUUAAAUAUCAUACUU	12.7 nM	12.2 nM		
AAAUAGGCAGGAUAUACAUGAAAAUUAAAAAAAAAAAAAAAACAUGAGGAUCACCCAUGUAGAAGGGUCAAAAA	97.5 nM	92.9 nM		
AUUAUUGACGUAGGAUAUUGUUACAUGAGGAUCACCCAUGUUAUUUGGGAACUAGGAAUAUUUUACAAGAAGGACGUUGUUAAA			74.9 nM	92.1 nM
AGCUAGUGAGGAUAUACGAACAUGUCAAAAGACUGUAAGGGACAUGAGGAUCACCCAUGUAGAAGGCACUAGCA	45.2 nM	384 nM		
AUUAUUGACAUAGGAUAUUGUUACAUGAGGAUCACCCAUGUUAUUUGGGAACUAGGAAUAUUUUACAAGAAGGAUGUUGUUAAA			91 nM	79.3 nM
UCUCGUGUUCAGAAGGGCAAUCAACGAACAUGAGGAUCACCCAUGUUCUGCAGGAUAUGAACGGGUGGGAGCCCUGCGAAGGGC			104 nM	15 nM
CCACCAAUCGAGAAGGGCCCAUGUGCUACAUCGGCAGGAUAUCGACAUGAGGAUCACCCAUGUUGGCGAUCCUUUUUGGCGGAC	176 nM	35.9 nM		
AAGAAGUCAGGAUAUGCAUGGCGGGACUUGCGUCGUGGCGUGCAGAAGGGACAUGAGGAUCACCCAUGUAAAGC	49.8 nM	42.4 nM		
UAUAUAUAGUAAGGAUAUGUAUUUAUUUAAUAAACAGAAGGUACUGACAUGAGGAUCACCCAUGUUUUAGUGUGGGCAUGUAGA	79.7 nM	149 nM		
AUUAUACAUGAGGAUCACCCAUGUCAACAAAGUCGAGGAUAUGGGCAAAUAAAAUAAGAACCAGAAGGCGAAUAAU			238 nM	61 nM
UGGCACCGAGGAUAUACAUGAGGAUCACCCAUGUUCGGAAAGCAUACGGUGGCUUGCUGUAGAAGGCGGGCCAC	16.2 nM	13 nM		
GGGUACAUCGGAGGAUAUCAUGUAAAUACAUGAGGAUCACCCAUGUCGAUGGAGACAUCGGAGAUUGAGAAGGUCGAUGUACCG			197 nM	9.52 nM
AUUGAUGUUGAGGAUAUGCUUUUAUUUGUUCUUGCAGAAGGCGAUACAUGAGGAUCACCCAUGUUCAUGGAAGU	51.6 nM	46.6 nM		
UUUACUAACGAAGGAUAUGGUUACAUGAGGAUCACCCAUGUAUGUAUAUUGAUCUAGUAUUUUAACCAGAAGGUCGUGAUUUUU	31.6 nM	45.3 nM		
UAUUUAUAAUAUUUUAACAUGAGGAUCACCCAUGUCGCUAGACAGGAUAUAUUUUAUUUUUUUAAGUAGAAGGGUCAUAUAUUU			84 nM	103 nM
CAGGUAGACUGAGGAUAUACAGACCUAGUCUAUCUAGGUCAAGUCCUUACAUGAGGAUCACCCAUGUAGAAGGCAGUCUGCCUG	19.5 nM	52.7 nM		
GUGUUUGAUGAGGAUAUCGAUGUGGGUACAUAGCGAGAAGGCAUUACAUGAGGAUCACCCAUGUAGUGUGGGUU	25 nM	56.7 nM		
AUCAGCUCGUCAGGAUAUACGUAACUGCGUCAGCAGUGUGGUAAGAUCACAUGAGGAUCACCCAUGUAGAAGGGACGAGCUGAU		529 nM		

Sequence	apparent Kd [1]	apparent Kd [2]	apparent Kd [3]	apparent Kd [4]
AUUUUGUCAGGAUAUGACUAGUAGGACGAGAGUGCUACUACUUAGAAGGGACAUGAGGAUCACCCAUGUAUUCC	16 nM	17.4 nM		
AGCGUACAAGCUGACAUGAGGAUCACCCAUGUGGUCUCAUGCGAGGAUAUCGGGAAGGAGGAUUCCGAGAAGGUGCGGUGAGCC			275 nM	44.9 nM
CACAUGUGAGGAUAUGUAAUAAAGGCGACGCGGGUCGCCCGACAGAAGGCACAUGAGGAUCACCCAUGUGAUGA	37 nM	98 nM		
AAAACACAUGAGGAUCACCCAUGUGAGGAUAUGUUAAUUUCGGCCAAAGCCGAAAUUAACAGAAGGCACAUAAA	49.9 nM	45.1 nM		
AAUGGCGUGAUAACGCUAAUUACAACAUGAGGAUCACCCAUGUAGGAUAUCCUACCGAAAUGGUAGGAGAAGGACAAGCAAUGA	30.4 nM	23.5 nM		
GACACUAUGUUUGUCAGAUAGAGAGAGGAUAUGGGUCAUGAGACAUGAGGAUCACCCAUGUAUAAUCAGAAGGCUCGAGUACGA			19.1 nM	13.7 nM
AUUUAGUGCGAGAAGGCGUGGUCACAUGAGGAUCACCCAUGUCAGUACACGAGGAUAUCGAUCCGCUAUGUAAACCUAGGCGGC			101 nM	6.89 nM
CUACCUUAUGAGAAGGCGGUCAUGAAACAUGAUCGAGGAUAUCAUGUAAACAUGAGGAUCACCCAUGUAUGGGUAUUAUGGUAU			146 nM	26.4 nM
UAAUAAUAAUAAUAGCAGAUUACAUGAGGAUCACCCAUGUAUAAGGAUAUCGUCAGGAAUACUGACGAGAAGGUAUACAACUGC	18.9 nM	25.7 nM		
CCGUUACAUGAGGAUCACCCAUGUGAGGAUAUCGAUGUGACUAGCAGCGUGCGGGACUCGAGAAGGCACUUGGC	57.8 nM	41.5 nM		
ACCUUACAUGAGGAUCACCCAUGUUAGGAUAUCUCGCCUGCGCAAUCACAGCGCAGGCAGAGAAGGGACGCGGG	30.3 nM	32.1 nM		
UUGUUGUGUGGAGGAUAUACACUAAUUGUUAGCGUAGAAGGCCACAUGAGGAUCACCCAUGUCCGGGUUACUGCCUAAGGAGUG	548 nM	99.5 nM		
GGAACGCUUGACAUGAGGAUCACCCAUGUUAGAUUGUUAUGUCAGGAUAUAGUCUAGAAACUAGACUAGAAGGGAUAUGUUUCU			428 nM	87.7 nM
AGCUGUGGCCGAGGAUAUCUAUCCCAAAUAACCGAAAUAUAAUCGGACAUGAGGAUCACCCAUGUAGAGAAGGCGGUCUCAGCA		35.1 nM		
AUCAGCUCGUCAGGAUAUACGUCACUGCGUCAGCAGUGUGGUAAGACCACAUGAGGAUCACCCAUGUAGAAGGGACGAGCUGAU	7.94 nM	24.5 nM		
UCCAGGUAAGGAUAUGGGCUGGACACCGGGUACGGCCAGCACCAGAAGGUACAUGAGGAUCACCCAUGUGUUCC	54.5 nM	274 nM		
CAAUCGGCACAGAAGGGUGACAUGAGGAUCACCCAUGUAGCGUGGCACUCAGGAGGAGCCACGCCACAGGAUAUGUGCCAGCAC			50.5 nM	53.8 nM
CAGUACUGAGGAUAUACAUGAGGAUCACCCAUGUGUCCCAGCUAGGAAACUAGCAAAAGUAGAAGGCAGUACUG	23.6 nM	538 nM		
UUUAUUAAUUAGAAGGCUUGAUGAAUUACAAUAGACAUGAGGAUCACCCAUGUGUAUUCAUGUCAAGAGGAUAUAGUCAUAUAU			11.3 nM	6.38 nM

Sequence	apparent Kd [1]	apparent Kd [2]	apparent Kd [3]	apparent Kd [4]
AGUCGUCAAGGAUAUAUAGUGAAGCACAAGCAGUGCCCUCUACAUGAGGAUCACCCAUGUAGAAGGUGGCGACU	15.6 nM	14.2 nM		
ACAUAAAUUCGAGGAUAUCGGUGAUAAAGAAGACGAGAAGGCGAUUAAAGAGAGAUGGUUAUAGACAUGAGGAUCACCCAUGUA			28.6 nM	22.8 nM
CCGGAAUCCUAGGAUAUGCUAGACGAGAGUCUAGCAGAAGGAGGAACAUGAGGAUCACCCAUGUGUCCUACCGG	17.7 nM	21 nM		
UAGCGGUAGGGAGGAUAUGCGAAAGGAAGGCCCGCAGAAGGCCUUACAUGAGGAUCACCCAUGUAGGAUGCCUGGGUGGUGCCC	14.5 nM	26.4 nM		
CUUUGAUGAGGAUAUCGAGGUUAGUACAUGAGGAUCACCCAUGUUAUCCAGGUGUCGGUUCGAGAAGGUAUUGGAC	16.7 nM	18.5 nM		
CCACGUCCCAUUAACAUGAGGAUCACCCAUGUCAAAAGACAUGAGGAUAUGCAUCCUAAUUGGAUGCAGAAGGCAUGGACGUGG			814 nM	87.1 nM
CCACGUGCUCAGAAGGGCUUUAAACACAAAUUAGCAGGAUAUGAGGACCGGUCGUGACAUGAGGAUCACCCAUGUUUUGUCUAG			38.6 nM	12.2 nM
UGUAUGGACAGAGGAUAUGCCGAUAGGCUCUACUAUCGAAGAAUCCUCACAUGAGGAUCACCCAUGUAGAAGGCUGUCCAUACU	18.1 nM	41.3 nM		
CCUCCCUGAGGAUAUCCACCCUCAUACAUGAGGAUCACCCAUGUUCAACCCUGGGUUCCCGGAGAAGGCAGCCUCC	706 nM	650 nM		
CCAGGCUUCGAGAAGGACAUGAGGAUCACCCAUGUGCGUGUGAAGCAGCCGUGAGGCUGCAUCAUGUAGGAUAUCGGAGUCUGC	77.2 nM	538 nM		
UACCUGAGGCAAAGCCUUAGGUAUACAUGAGGAUCACCCAUGUAGGAUAUGGUAGGCUUUGCUUACCAGAAGGACAUGUUAAUU	19.8 nM	63.8 nM		
ACCUCACAUGAGGAUCACCCAUGUCAGGAUAUGUACCCGAUCAAGUCAGAGAUUGGGAGCAGAAGGGACUGCGG	119 nM	34.5 nM		
UAUAUAUAGUAAGGAUAUGUAUUUAAUUUAUAAACAGAAGGUACUGACAUGAGGAUCACCCAUGUUUUAGUGUGGGCAUGUAGA	97.9 nM	147 nM		
AAAAUGUGAGGAUAUCAGGUGUGCUAGCGAACUGGUACAUCUGAGAAGGCACAUGAGGAUCACCCAUGUUCCUU	15.8 nM	57 nM		
AUUUAAAAGCAGAAGGGCAAGGUGGAUCCCUCACAUGAGGAUCACCCAUGUCUAGGCUUUACCGUGCAGGAUAUGCAAGUAAUA			26 nM	58.5 nM
CUGCUCGUAGAGAAGGCGUGGGCACAUGAGGAUCACCCAUGUCGCAGUACGAGGAUAUUUGCCGGCCCGCCCAAAAUGGCGCGG			501 nM	119 nM
CAGAUAGGUGUGAGGAUAUAUCGUUAGCAAUGGCUAUAGAAGGCACAUGAGGAUCACCCAUGUGAGAUUGGCGU	21.3 nM	20.5 nM		
GACUCGAAUGUAGGAUAUGCUGAGGAAUACUCAGCAGAAGGACAUGAGGAUCACCCAUGUAAAUGAGUGAAUAAUAAACGAGUC	1410 nM	197 nM		

From the EternaBench riboswitch data
